Screening results: PubChem BioAssay, The Scripps Research Institute Molecular Screening Center
Shown are actives, neighbours in structure and some others; about 3.1% of the full set was active somewhere.
OX1R antag-1: human HCRTR1 antagonism. O43613. CHO/OX1R cells, Fluo-8 calcium fluorescence, orexin A. inhibition, % at 5 µM. actives 0.43% (n = 330,000). AID 434989;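 active = inhibition above its plate's threshold, mean inhibition of all tested compounds on the plate plus 3 SD, cut at about 37% in these data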;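 note: 0% = orexin A challenge wells and 100% = SB-334867-A antagonist wells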
Target sequence (O43613 whole entry, looked up): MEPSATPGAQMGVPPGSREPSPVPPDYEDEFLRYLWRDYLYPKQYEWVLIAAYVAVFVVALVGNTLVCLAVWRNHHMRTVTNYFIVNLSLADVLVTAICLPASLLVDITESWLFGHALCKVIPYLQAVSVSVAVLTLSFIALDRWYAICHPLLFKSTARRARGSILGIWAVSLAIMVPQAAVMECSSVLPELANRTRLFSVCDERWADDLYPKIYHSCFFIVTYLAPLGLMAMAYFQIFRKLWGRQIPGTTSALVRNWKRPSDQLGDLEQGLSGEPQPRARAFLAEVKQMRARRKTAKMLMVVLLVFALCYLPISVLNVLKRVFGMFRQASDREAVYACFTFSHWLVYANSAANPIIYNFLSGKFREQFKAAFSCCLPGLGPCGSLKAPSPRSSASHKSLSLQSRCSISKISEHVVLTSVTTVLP
GPR7 antagonist: antagonists of human GPR7 (neuropeptides B/W receptor 1) | P48145 | GPR7-expressing cells, fluorescence antagonist assay | inhibition, % at 4.4 µM | actives 1.1% (n = 290,000) | AID 1861; in the data active = inhibition above about 16%, passing the limit was not always enough;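 note: cells stimulated with the agonist NPW; 0% = agonist with vehicle and 100% = vehicle without agonist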
CHO parental Ca: signal in parental CHO cells, OX1R antagonist counter-screen. parental CHO-K1, ATP-induced calcium, Fluo-8 fluorescence. inhibition, % at 5.6 µM. actives 0.63% (n = 330,000). AID 463079;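 active = inhibition above that plate's mean sample inhibition plus 3 SD, cut at about 26% in these data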;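 note: 0% = ATP-challenged DMSO wells and 100% = DMSO wells without ATP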
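Test system: untransfected parental CHO cell line; also added: ATP stimulus; dosing: 5.6 µM, single dose; signal: calcium-sensitive Fluo-8 fluorescence; measure: percent inhibition of ATP-evoked calcium rise, normalized to controls; benchmarks: low control ATP plus DMSO, high control DMSO only; replication: one well per compound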
GalR3 antag: human GalR3 antagonism | actives 0.44% (n = 360,000) | HEK293 GalR3-CNG cAMP membrane potential fluorescence; galR3 body fused to GalR1 C-terminus | inhibition, % at 3 µM;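 active = inhibition above the screen-wide average plus 3 SD, cut at about 13% in these data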;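 note: forskolin and galanin both at EC90 stimulate the cells; cAMP rise reported by CNG channel membrane potential dye signal; 0% = forskolin plus galanin with DMSO and 100% = forskolin alone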
Target sequence (O60755 1-299 limits assumed): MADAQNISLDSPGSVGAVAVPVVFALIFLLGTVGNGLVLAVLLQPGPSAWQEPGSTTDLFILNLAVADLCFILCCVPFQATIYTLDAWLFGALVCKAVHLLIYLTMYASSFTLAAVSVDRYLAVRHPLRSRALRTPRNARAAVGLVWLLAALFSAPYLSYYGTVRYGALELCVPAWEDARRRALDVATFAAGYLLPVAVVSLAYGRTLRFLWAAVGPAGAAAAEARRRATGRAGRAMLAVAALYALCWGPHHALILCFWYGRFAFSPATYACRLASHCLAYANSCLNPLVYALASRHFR
OX1R antag-2: antagonists of human orexin 1 receptor (OX1R); OX1R-expressing cells, FRET antagonist read-out; inhibition, % at 6.6 µM; actives 1.8% (n = 330,000); AID 485270; in the data active = inhibition mostly above about 38%, no sharp cut-off; inactive = mostly below about 40%;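 note: 0% = agonist challenge alone and 100% = reference antagonist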
GPR7 antag conf: confirmation of human GPR7 antagonists; shares compounds with GPR7 antagonist; GPR7-expressing cells, calcium fluorescence antagonist mode; inhibition, % at 4.4 µM; actives 52% (n = 2,400); AID 1952; in the data active = inhibition above about 24%;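 note: stimulated with the GPR7 agonist NPW; 0% = agonist plus vehicle and 100% = vehicle alone without agonist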
MCHR1 antag: antagonizes human MCHR1, a GPR7 antagonist counter-screen; actives 62% (n = 2,400); shares compounds with GPR7 antagonist; inhibition, % at 4.4 µM; MCHR1-expressing cells, fluorescence antagonist assay; in the data active = inhibition above about 22%;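 note: 0% = vehicle with agonist and 100% = vehicle without agonist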
The depositor's hits bear a star; nt = no result given.

SMILES	OX1R antag-1	GPR7 antagonist	CHO parental Ca	GalR3 antag	OX1R antag-2	GPR7 antag conf	MCHR1 antag
CC(C)C(c1nnnn1Cc1cccs1)N1CCN(C2CCCC2)CC1 (configuration not stated)	-21.0	33.6*	-14.1	-3.8	25.5	17.4	14.3
COc1ccc(NS(=O)(=O)c2cccc(C(=O)NCC(c3ccc(F)cc3)N3CCOCC3)c2)cc1 (configuration not stated)	0.2	30.6*	-17.6	-4.9	54.6*	27.4*	10.7
CCOc1ccc(C(=O)Nc2cccc3ncccc23)cc1Br	-34.1	25.6*	-24.1	-8.3	12.4	2.9	9.2
CC(Oc1ccc(Cl)cc1)C(=O)Nc1ccc(S(=O)(=O)N2CCOCC2)cc1 (configuration not stated)	19.8	55.6*	15.1	-9.8	-3.3	53.5*	61.0*
COC(=O)c1cc(C#N)c(N2CCN(C)CC2)nc1C	-5.1	-12.3	-0.4	3.9	7.2	nt	nt
CN(CC(=O)Nc1ccccc1Cl)C(=O)c1cccc(S(=O)(=O)N2CCN(c3ccc(F)cc3)CC2)c1	5.8	30.8*	19.4	-6.8	17.0	24.4*	53.1*
C[C@H]1CN([C@@H](C)CO)C(=O)CCCn2nncc2CO[C@H]1CN(C)S(=O)(=O)c1ccc(-n2cccn2)cc1	nt	nt	nt	-5.9	nt	nt	nt
O=C(Nc1ccc(Cl)cc1)Nc1csc([N+](=O)[O-])c1	65.0*	23.5*	65.1*	-6.3	83.1*	57.2*	66.7*
CC(C)c1ccc(/C=C2\SC(=S)N(CCC(=O)N3CCCCC3CCO)C2=O)cc1 (configuration not stated)	-43.6	-15.2	-46.4	-9.9	-3.5	nt	nt
CN(C)CCNC(=O)c1ccc(Sc2ccc(Br)cc2)c([N+](=O)[O-])c1	-13.6	23.2*	0.7	-3.9	14.3	36.7*	42.3*
Cc1cccc(C)c1NC(=O)c1csc([C@H]2C[C@H](O)[C@@H](CO)O2)n1	nt	nt	nt	-5.2	nt	nt	nt
O=S1(=O)CC(N2CCC(c3ccccc3)CC2)CN1Cc1cn(Cc2ccc(C(F)(F)F)cc2)nn1 (configuration not stated)	nt	nt	nt	-7.6	nt	nt	nt
CCCC(CCC)C(=O)Nc1ccc2c(c1)N(C(=O)CCN1CCN(C)CC1)c1ccccc1CC2	-20.8	27.6*	-6.4	-6.9	6.0	28.3*	17.9
CCC(C)[C@H]1CNC(=O)C(=O)N1CCCCC1CCCCC1 (some centres not stated)	nt	nt	nt	-7.4	nt	nt	nt
NC(=O)N/N=C/c1coc2ccc(O)cc2c1=O	-12.8	21.4*	-2.5	-6.8	32.0	4.7	4.3
CCOc1ccc(N/C(N)=N/c2nc(C)cc(C)n2)cc1	57.6*	98.8*	49.1*	-14.6	-0.1	93.6*	97.4*
C=C1[C@@H](CCO)N(S(=O)C(C)(C)C)C[C@@H]1C (some centres not stated)	nt	nt	nt	-4.1	nt	nt	nt
COc1ccccc1-c1ccc(SCc2cccc(C)c2)nn1	14.2	63.8*	47.9*	-7.2	18.5	41.5*	74.2*
CCCCNc1c(-c2ccc(OC)c(Sc3ccc(OC)cc3)c2)nc2cnccn12	0.2	nt	-26.8	-4.3	14.2	nt	nt
S=C(Nc1ccc(Cl)c(Cl)c1)NC1CCCCC1	24.1	42.6*	37.6*	nt	59.4*	35.4*	48.1*
CC(C)CC1NC(=O)N(CC(=O)Nc2ccc3c(c2)CCC3)C1=O (configuration not stated)	-10.9	-8.4	-22.5	-7.2	3.1	nt	nt
Cc1cccc(OCC(=O)Nc2ccc3oc(=O)ccc3c2)c1	8.1	36.3*	10.0	-3.3	21.6	32.6*	36.1*
O=S1(=O)CCN2C(Cc3ccc(SC(F)F)cc3)=CSC2=N1	9.3	23.9*	-9.6	-2.9	-8.0	16.6	12.4
Cc1ccc(C)c(N/C(N)=N/c2nc(C)cc(C)n2)c1	70.0*	61.1*	25.6	-9.0	9.2	66.2*	71.1*
COC(=O)Nc1cccn(Cc2c(Cl)cccc2Cl)c1=O	-10.9	-10.4	-0.6	-2.9	14.1	nt	nt
SMILES	OX1R antag-1	GPR7 antagonist	CHO parental Ca	GalR3 antag	OX1R antag-2	GPR7 antag conf	MCHR1 antag
O=[N+]([O-])c1cc(-c2nc(-c3ccncc3)no2)ccc1Cl	-2.2	-11.4	2.6	-2.3	59.4	nt	nt
Oc1ccc(-c2csc(-c3ccccc3)n2)cc1O	15.6	26.7*	27.8*	-5.8	14.5	17.3	7.2
COc1ccc(CCC(=O)OCC(=O)c2c(N)n(CC(C)C)c(=O)n(C)c2=O)cc1	24.0	28.4*	43.9*	-2.5	40.7	43.7*	59.8*
COCCCN1C(=O)c2[nH]nc(-c3cc(C)cc(C)c3O)c2C1c1ccc(O)c(OC)c1 (configuration not stated)	-24.5	-5.5	-5.1	2.0	13.9	nt	nt
Cc1cc(C)n(-c2nc(NCCN(C)C)c3c4c(sc3n2)CCCC4)n1	3.8	24.2*	-13.2	0.8	6.1	26.7*	29.9*
Brc1c(CSc2nnc(-c3ccco3)o2)nc2ccccn12	-9.7	23.9*	-24.4	-0.5	31.0	10.0	-4.1
Cc1sc2ncnc(NCc3ccco3)c2c1C	5.3	-13.3	-10.4	-4.9	33.7	nt	nt
O=C(Cc1ccc(NC(=O)C2CCN(C(=O)CCc3ccccc3)CC2)cc1)Nc1cccc(C(=O)N2CCCC2)c1	nt	nt	nt	0.5	nt	nt	nt
O=[N+]([O-])c1ccc(NC(=S)NCc2ccc(F)cc2)cc1	-21.6	39.8*	73.5*	-8.3	26.6	59.5*	70.5*
COc1ccc(Cl)c(N2CCN(CCCNC(=O)Nc3ccc(C)cc3)CC2)c1	-28.0	31.3*	-5.6	-7.6	7.5	22.1	42.1*
Fc1ccc(CNC(=S)Nc2cccc(Cl)c2)cc1	14.6	36.4*	40.7*	-3.5	13.0	13.8	52.8*
Cc1ccc(SCC(=O)Nc2ccc(N3CCN(C)CC3)c(F)c2)c(C)c1	-15.5	38.3*	-21.7	-6.8	4.3	2.7	9.6
CCN1CCN(c2ccc(S(=O)(=O)N3CCCCC3)cc2NC(=O)COc2ccc(Cl)c(C)c2)CC1	-24.2	23.3*	-7.9	-4.2	2.8	51.0*	43.2*
O=c1cc(CN2CCN(S(=O)(=O)c3cccc(Cl)c3)CC2)c2ccc(O)cc2o1	4.1	nt	7.0	-1.1	5.1	nt	nt
CS(=O)(=O)c1[nH]nc(-c2ccccc2Cl)c1C#N	13.4	-10.3	-6.6	5.5	10.5	nt	nt
CN(N=Cc1ccc(N(C)C)cc1)C(=O)c1ccccc1N	nt	nt	nt	-7.1	nt	nt	nt
O=C(O)/C=C/C(=O)Nc1ccc(C(=O)c2ccccc2)cc1	9.1	0.8	0.1	-7.3	0.8	nt	nt
C[C@@H]1CN([C@@H](C)CO)C(=O)c2cc(Br)cnc2O[C@@H]1CN(C)Cc1ccccn1	nt	nt	nt	-0.4	nt	nt	nt
